We go through three compounds from ChEMBL document CHEMBL1250448, “Inhibitor hijacking of Akt activation” (Nat Chem Biol, 2009).

For experiment [1], the target named is T1, Ephrin type-B receptor 1 (Homo sapiens) (UniProt P54762).
T1 sequence (whole entry): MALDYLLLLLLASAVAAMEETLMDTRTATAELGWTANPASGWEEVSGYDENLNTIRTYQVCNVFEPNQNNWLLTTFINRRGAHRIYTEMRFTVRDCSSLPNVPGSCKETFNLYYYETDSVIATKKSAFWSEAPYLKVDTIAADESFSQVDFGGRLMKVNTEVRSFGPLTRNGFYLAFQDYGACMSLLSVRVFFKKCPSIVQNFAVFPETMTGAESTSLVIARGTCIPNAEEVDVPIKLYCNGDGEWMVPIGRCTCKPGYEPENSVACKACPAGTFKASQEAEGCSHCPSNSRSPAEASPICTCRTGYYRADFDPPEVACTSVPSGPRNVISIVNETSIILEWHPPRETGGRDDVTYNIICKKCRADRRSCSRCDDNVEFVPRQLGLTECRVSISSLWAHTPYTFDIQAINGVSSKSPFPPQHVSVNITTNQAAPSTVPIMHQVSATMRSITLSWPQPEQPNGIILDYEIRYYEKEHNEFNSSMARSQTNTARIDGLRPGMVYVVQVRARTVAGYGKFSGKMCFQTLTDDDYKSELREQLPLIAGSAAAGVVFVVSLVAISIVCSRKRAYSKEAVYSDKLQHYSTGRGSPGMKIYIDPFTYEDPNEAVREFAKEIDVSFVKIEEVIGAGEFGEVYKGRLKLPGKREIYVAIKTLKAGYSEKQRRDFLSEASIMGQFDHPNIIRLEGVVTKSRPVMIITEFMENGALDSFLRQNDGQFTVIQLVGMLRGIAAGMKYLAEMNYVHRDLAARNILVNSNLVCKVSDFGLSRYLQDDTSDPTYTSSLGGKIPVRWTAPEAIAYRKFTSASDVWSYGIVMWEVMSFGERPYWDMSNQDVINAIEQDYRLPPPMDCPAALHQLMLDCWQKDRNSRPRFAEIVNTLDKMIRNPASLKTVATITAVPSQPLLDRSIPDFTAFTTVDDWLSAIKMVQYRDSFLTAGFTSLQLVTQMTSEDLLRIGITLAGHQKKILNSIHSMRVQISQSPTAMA
Description: Inhibition of EPHB1 at 1 uM in presence of 10 uM ATP by Select Screen kinase assay relative to untreated control. In short, it runs like this: (§1)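 Single-point screen at 1 μM against a panel of 220 purified kinases, run by Invitrogen staff as a SelectScreen profiling service. Read-out is percent inhibition of kinase activity.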

For experiment [2], the target named is Vascular endothelial growth factor receptor 1 (Homo sapiens) (UniProt P17948). Description: Inhibition of FLT1 at 1 uM in presence of 100 uM ATP by Select Screen kinase assay relative to untreated control. In short, it runs like this:
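Single-concentration profiling at 1 μM against a panel of 220 purified kinases, run as an outsourced SelectScreen kinase profiling service. Activity is expressed as percent inhibition.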

Experiment [3] has as its target T2, G protein-coupled receptor kinase 3 (Homo sapiens) (UniProt P35626).
T2 sequence (whole entry): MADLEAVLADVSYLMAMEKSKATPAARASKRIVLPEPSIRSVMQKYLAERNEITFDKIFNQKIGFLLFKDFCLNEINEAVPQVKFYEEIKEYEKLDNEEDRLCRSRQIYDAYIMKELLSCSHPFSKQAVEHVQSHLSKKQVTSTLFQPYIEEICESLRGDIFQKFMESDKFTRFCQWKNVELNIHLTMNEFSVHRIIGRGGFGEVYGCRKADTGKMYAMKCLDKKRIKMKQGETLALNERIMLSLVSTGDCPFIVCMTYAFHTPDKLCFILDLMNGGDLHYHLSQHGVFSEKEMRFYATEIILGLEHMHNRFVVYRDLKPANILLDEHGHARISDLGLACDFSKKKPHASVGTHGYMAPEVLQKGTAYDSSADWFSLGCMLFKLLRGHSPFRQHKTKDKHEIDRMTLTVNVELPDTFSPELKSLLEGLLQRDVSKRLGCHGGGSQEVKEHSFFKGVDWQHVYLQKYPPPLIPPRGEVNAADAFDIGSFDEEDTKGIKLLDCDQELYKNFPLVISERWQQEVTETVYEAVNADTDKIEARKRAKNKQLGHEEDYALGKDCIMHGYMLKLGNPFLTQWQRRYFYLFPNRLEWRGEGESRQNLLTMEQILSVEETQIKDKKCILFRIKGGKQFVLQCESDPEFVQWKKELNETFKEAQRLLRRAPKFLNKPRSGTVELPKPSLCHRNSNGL
Description: Inhibition of ADRBK2 at 1 uM in presence of 10 uM ATP by Select Screen kinase assay relative to untreated control. In short, it runs like this:
as §1

The target of experiment [4] is T3, Ephrin type-B receptor 2 (Homo sapiens) (UniProt P29323).
T3 sequence (whole entry): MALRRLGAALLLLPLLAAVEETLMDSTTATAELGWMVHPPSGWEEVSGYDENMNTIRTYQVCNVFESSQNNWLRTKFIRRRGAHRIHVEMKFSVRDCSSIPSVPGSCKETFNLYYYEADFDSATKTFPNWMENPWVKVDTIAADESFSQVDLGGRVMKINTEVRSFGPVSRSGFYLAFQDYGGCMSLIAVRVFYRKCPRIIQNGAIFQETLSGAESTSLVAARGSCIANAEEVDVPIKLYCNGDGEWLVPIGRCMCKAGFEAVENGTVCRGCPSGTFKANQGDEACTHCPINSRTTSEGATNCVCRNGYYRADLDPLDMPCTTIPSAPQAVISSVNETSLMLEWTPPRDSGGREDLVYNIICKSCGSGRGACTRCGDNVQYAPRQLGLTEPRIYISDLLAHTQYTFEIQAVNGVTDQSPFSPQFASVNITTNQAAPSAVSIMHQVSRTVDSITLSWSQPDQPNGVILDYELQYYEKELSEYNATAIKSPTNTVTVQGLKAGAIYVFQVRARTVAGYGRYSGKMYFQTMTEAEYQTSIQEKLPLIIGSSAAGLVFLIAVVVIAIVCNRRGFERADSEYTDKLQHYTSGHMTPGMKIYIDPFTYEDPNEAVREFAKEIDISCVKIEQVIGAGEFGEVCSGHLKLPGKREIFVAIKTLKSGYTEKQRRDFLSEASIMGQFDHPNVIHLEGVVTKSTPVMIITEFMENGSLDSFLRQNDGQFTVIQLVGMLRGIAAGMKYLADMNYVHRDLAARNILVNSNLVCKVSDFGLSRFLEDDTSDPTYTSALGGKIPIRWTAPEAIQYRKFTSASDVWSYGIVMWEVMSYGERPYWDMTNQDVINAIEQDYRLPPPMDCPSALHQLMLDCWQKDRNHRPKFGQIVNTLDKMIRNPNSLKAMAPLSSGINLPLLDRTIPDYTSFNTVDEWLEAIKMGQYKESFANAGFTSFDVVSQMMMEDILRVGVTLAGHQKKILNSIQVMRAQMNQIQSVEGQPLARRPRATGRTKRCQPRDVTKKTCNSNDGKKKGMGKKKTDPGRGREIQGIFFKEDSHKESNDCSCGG
Briefly: Inhibition of EPHB2 at 1 uM in presence of 10 uM ATP by Select Screen kinase assay relative to untreated control. The method, boiled down:
as §1

Sequence of Vascular endothelial growth factor receptor 1 (Homo sapiens) (P17948 whole entry): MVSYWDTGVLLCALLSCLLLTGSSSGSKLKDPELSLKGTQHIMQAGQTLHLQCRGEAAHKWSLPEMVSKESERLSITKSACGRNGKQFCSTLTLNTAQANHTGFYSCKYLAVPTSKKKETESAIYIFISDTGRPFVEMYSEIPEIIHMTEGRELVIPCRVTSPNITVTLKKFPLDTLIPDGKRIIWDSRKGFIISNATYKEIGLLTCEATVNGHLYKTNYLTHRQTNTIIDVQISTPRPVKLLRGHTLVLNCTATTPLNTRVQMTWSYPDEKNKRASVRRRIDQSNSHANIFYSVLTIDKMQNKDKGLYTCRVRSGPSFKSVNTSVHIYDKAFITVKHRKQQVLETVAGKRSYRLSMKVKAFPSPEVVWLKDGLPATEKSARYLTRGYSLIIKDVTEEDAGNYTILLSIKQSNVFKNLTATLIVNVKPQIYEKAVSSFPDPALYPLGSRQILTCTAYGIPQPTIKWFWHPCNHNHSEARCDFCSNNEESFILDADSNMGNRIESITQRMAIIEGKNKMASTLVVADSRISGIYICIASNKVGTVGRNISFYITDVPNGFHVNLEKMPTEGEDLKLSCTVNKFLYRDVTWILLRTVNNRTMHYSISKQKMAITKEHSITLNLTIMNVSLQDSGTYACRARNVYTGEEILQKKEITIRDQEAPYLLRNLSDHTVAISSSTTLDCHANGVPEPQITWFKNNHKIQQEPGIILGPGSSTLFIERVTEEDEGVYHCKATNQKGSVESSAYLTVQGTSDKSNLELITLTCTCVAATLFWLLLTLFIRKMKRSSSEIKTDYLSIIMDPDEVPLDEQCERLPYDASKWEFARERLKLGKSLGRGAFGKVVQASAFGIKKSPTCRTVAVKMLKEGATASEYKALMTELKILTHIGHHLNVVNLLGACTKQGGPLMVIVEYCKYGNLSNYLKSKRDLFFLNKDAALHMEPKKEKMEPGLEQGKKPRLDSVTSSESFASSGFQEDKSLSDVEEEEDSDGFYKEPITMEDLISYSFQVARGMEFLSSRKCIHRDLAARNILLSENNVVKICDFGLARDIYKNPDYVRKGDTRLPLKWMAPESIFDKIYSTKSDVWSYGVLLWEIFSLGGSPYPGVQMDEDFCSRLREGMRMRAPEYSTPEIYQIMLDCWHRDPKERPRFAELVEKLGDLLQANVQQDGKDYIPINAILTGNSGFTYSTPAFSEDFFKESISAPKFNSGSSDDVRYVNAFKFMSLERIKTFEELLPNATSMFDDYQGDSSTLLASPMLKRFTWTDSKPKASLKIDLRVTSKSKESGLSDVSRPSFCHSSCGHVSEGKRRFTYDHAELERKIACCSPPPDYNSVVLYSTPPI

One may read the inhibition as the drop in the measured response relative to a control, in per cent. With `COc1ccccc1N1CCN(c2ncnc3[nH]nc(Br)c23)CC1`, the inhibition in experiment [1] worked out at 11%; in experiment [2] it was 20%; in experiment [3] it was 8%; in experiment [4], 7%.

Take `Cc1n[nH]c2ccc(-c3cncc(OC[C@@H](N)Cc4c[nH]c5ccccc45)c3)cc12`: the inhibition in experiment [1] was 1%; in experiment [2], -2%; in experiment [3], 1%; in experiment [4] it was 1%.

As to `O=C(NCCCNc1nc(Nc2cccc(NC(=O)N3CCCC3)c2)ncc1I)c1cccs1`, the inhibition in experiment [1] is 16%; in experiment [2] it was 52%; in experiment [3], 10%; in experiment [4], 7%.
